# Results gathered from unrelated publications.
# Compare with care: the assays were run in different laboratories.
# Read-out: cell growth or viability
SMILES,cell line,assay,conditions,endpoint,value
O=C(NO)c1ccc(CNc2nc3cccc(-c4ccc5c(c4)OCO5)n3n2)cc1,KM12,SRB,,GI50,560 nM
CC(C)c1ccccc1[C@@H]1CCCN1C1CC2(CCN(c3ccc(C(=O)NS(=O)(=O)c4ccc(NC[C@H]5CC[C@](C)(O)CC5)c([N+](=O)[O-])c4)c(Oc4cnc5[nH]ccc5c4)c3)CC2)C1,OCI-Ly10,ATP luminescence,48 h,IC50,2.6 nM
Cc1c(C(=O)O)ccc2c3n(nc12)[C@@H]1[C@H](C3)N(CC2CC2)[C@@]2(C(=O)Nc3cc(Cl)ccc32)[C@H]1c1cccc(Cl)c1F,UACC-812,resazurin,,GI50,27 nM
C=CC(=O)NC1CCN(c2ncc3ncnc(Nc4ccc(Oc5ccc6c(c5)ncn6C)c(C)c4)c3n2)CC1,Daoy,,,EC50,74.4 nM
COc1cc2nc(N3CCN(C(=O)c4ccco4)CC3)nc(N)c2cc1OC,SUNE1,MTT,48 h,IC50,27400 nM
CC1(C)CCC(CN2CCN(c3ccc(C(=O)NS(=O)(=O)c4ccc(NCC5CCOCC5)c([N+](=O)[O-])c4)c(Oc4cnc5[nH]ccc5c4)c3)CC2)=C(c2ccc(Cl)cc2)C1,OCI-Ly10,ATP luminescence,48 h,IC50,19 nM
CO[C@]12C[C@@H](COC(=O)c3cncc(Br)c3)CN(C)[C@@H]1Cc1cn(C)c3cccc2c13,SUNE1,MTT,48 h,IC50,12200 nM
O=C(Nc1cnn2ccc(N3CCC[C@@H]3c3cc(F)ccc3F)nc12)N1CC[C@H](O)C1,KM12,ATP luminescence,72 h,IC50,10 nM
